Data as given in ChEMBL document CHEMBL4680077, “Differentiation of skeletal osteogenic progenitor cells to osteoblasts with 3,4-diarylbenzopyran based amide derivatives: Novel osteogenic agents” (Eur J Med Chem, 2016).
The source made the active and inactive calls. No cut-off for these calls is given here.

Columns and labels:
Calvarial osteoblast [1] = assay: Induction of osteoblast differentiation in mouse calvarial osteoblast assessed as increase in ALP activity using PNPP as substrate at 0.000001 to 1 uM incubated activity for 48 hrs by spectrophotometric analysis relative to control; assay type: functional, cell-based; settings: dose lower 1e-06 µM, dose upper 1.0 µM
Mus musculus [2] = assay: In vivo osteogenic activity in ovariectomized BALB/c mouse assessed as increase in femur bone volume density administered via oral gavage for 1 month by microCT imaging analysis; assay type: functional, organism-based; settings: time 1.0 months
Summary of the method: (§1)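 Ovariectomized female balb/c mice, 8 weeks old, 10 per group, received 1.0 or 10.0 mg kg-1 once daily by oral gavage (gum acacia vehicle) for 4 weeks, alongside sham and Ovx vehicle groups. Femurs were scanned by microCT. BV/TV, Tb.N and Tb.Sp were derived by the mean intercept length method. Mean ± SE.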

Mus musculus [3] = assay: In vivo osteogenic activity in ovariectomized BALB/c mouse assessed as increase in trabecular number administered via oral gavage for 1 month by microCT imaging analysis; assay type: functional, organism-based; settings: time 1.0 months; summary of the method: as §1
Mus musculus [4] = assay: In vivo osteogenic activity in ovariectomized BALB/c mouse assessed as decrease in trabecular spacing administered via oral gavage for 1 month by microCT imaging analysis; assay type: functional, organism-based; settings: time 1.0 months; summary of the method: as §1
Calvarial osteoblast [5] = assay: Induction of osteoblast differentiation in mouse calvarial osteoblast assessed as increase in ERbeta expression at 10 nM incubated for 48 hrs by Western blot analysis; assay type: functional, cell-based
Summary of the method: (§2)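 Calvarial osteoblasts at 60–70% confluence were treated ± compound for 48 h, with 100 pM E2 as positive control. Lysates (30 µg protein) were resolved on 10% SDS-PAGE, transferred to PVDF and probed for ER-α and ER-β with HRP secondaries and ECL detection. Bands were quantified by densitometry normalized to β-actin.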

Calvarial osteoblast [6] = assay: Induction of osteoblast differentiation in mouse calvarial osteoblast assessed as increase in ERalpha expression at 10 nM incubated for 48 hrs by Western blot analysis; assay type: functional, cell-based; summary of the method: as §2

For `CCCCN(C)C(=O)CCCOc1ccc([C@H]2c3ccc(OC)cc3OC(C)(C)[C@@H]2c2ccccc2)cc1`, the Activity (Calvarial osteoblast [1]) was “Active”.

In the case of `CCCCN(C)C(=O)CCCOc1ccc(C2=C(c3ccccc3)C(C)(C)Oc3cc(OC)ccc32)cc1`, the Activity (Calvarial osteoblast [1]) is reported as “Active”.

For `C[C@]12CC[C@@H]3c4ccc(O)cc4CC[C@H]3[C@@H]1CC[C@@H]2O`, the Activity (Mus musculus [2]) was “Active”, the Activity (Mus musculus [3]) was “Active” and the Activity (Mus musculus [4]) was “Active”. The Activity (Calvarial osteoblast [5]) was “Active” and the Activity (Calvarial osteoblast [6]) was “inactive”.

`COc1ccc2c(c1)OC(C)(C)[C@H](c1ccccc1)[C@H]2c1ccc(OCCCCCC(=O)NCc2ccccn2)cc1` was tested, and the Activity (Calvarial osteoblast [1]) was “Active”.

`COc1ccc2c(c1)OC(C)(C)[C@H](c1ccccc1)[C@H]2c1ccc(OCCCCC(=O)NCc2ccccn2)cc1` was tested, and the Activity (Calvarial osteoblast [1]) was “Active”.
